Source: ChEMBL document CHEMBL1806466, “2-Amino-4-methyl-5-phenylethyl substituted-7-N-benzyl-pyrrolo[2,3-d]pyrimidines as novel antitumor antimitotic agents that also reverse tumor resistance” (Bioorg Med Chem, 2011)
pIC50: −log10 of the molar value. Activity calls are given as the source filed them. The rule behind the calls is not given here.

Columns and labels:
[1] = biological target: Multidrug resistance-associated protein 1 (Homo sapiens, UniProt P33527); test: Reversal of MRP1-mediated multidrug resistance in human MCF7/VP cells assessed as enhancement of cytotoxicity of vincristine after 48 hrs by sulforhodamine B assay; assay type: cell-based
Multidrug resistance-associated protein 1, sequence (P33527 whole entry): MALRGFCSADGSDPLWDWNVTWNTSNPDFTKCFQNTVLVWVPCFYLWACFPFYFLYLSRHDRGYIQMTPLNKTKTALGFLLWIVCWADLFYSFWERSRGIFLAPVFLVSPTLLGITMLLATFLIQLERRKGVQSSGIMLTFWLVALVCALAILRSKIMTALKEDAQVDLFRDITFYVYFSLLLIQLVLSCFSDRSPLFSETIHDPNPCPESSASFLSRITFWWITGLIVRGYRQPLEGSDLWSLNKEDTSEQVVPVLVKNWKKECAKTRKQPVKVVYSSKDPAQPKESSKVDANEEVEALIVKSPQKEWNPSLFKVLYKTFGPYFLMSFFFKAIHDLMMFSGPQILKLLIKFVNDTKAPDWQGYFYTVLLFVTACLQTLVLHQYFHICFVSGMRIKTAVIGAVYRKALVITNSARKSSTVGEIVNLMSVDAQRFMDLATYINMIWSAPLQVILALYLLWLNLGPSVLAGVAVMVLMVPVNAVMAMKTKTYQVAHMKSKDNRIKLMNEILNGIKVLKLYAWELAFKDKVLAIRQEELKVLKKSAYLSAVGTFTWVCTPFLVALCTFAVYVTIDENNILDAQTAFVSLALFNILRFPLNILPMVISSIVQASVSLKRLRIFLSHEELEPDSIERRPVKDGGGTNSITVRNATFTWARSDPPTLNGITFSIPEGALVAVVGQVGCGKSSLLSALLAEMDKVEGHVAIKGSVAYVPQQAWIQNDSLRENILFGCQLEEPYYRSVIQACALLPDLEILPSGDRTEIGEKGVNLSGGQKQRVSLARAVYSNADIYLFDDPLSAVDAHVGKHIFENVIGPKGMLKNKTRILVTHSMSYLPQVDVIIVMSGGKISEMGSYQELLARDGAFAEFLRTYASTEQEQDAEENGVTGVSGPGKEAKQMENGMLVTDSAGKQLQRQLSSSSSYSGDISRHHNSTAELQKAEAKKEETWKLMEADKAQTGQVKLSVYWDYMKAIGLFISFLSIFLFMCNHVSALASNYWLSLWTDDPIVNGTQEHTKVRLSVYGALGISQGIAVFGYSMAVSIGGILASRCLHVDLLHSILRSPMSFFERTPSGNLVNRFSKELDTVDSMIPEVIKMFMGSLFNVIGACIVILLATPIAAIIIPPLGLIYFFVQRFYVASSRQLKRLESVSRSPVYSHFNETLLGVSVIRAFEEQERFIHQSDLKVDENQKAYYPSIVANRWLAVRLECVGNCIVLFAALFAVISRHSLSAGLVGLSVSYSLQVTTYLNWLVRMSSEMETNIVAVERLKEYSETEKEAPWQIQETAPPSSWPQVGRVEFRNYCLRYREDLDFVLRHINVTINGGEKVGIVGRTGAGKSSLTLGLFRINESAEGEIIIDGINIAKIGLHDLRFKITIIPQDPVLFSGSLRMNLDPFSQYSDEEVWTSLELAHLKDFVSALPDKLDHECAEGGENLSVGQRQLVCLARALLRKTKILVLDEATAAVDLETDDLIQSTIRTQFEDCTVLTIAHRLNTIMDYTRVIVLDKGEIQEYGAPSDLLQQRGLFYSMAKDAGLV
How it was run: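 MCF-7/VP cells plated at ~15% confluency and allowed 24 h to attach. […] Survival by SRB binding. MRP1 Antagonism Score = % survival without vincristine / % survival with vincristine.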

Bos taurus = organism: Bos taurus; test: Effect on bovine brain microtubule depolymerization assessed as decrease in absorbance at wavelength 340 nm after 15 mins
How it was run: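 Bovine brain tubulin purified by three assembly/disassembly cycles followed by ion exchange. Tubulin at 2.5 mg/mL […] in 1 M glutamate, pH 6.6, with 4% DMSO, preincubated with compound at 0 °C for 15 min. 0.5 mM GTP then added and samples warmed to 37 °C. A340 monitored about 60 min.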

[2] = Cytotoxic activity against Pgp-deficient human MCF7/VP cells expressing MRP1 after 48 hrs by sulforhodamine B assay; assay type: functional, cell-based
How it was run: (§1)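 Cells plated at ~15% confluency and allowed 24 h to attach, then exposed to varying test concentrations for 48 h. Survival by SRB binding, reported as % decrease in binding versus ethanol solvent controls, mean of three wells. For NCI/ADR, exposure with 0 or 50 nM vinblastine; for MCF-7/VP, with 0 or 1 nM vincristine.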

NCI/ADR = test: Reversal of Pgp-mediated multidrug resistance in human NCI/ADR cells assessed as enhancement of cytotoxicity of vinblastine after 48 hrs by sulforhodamine B assay; assay type: cell-based
How it was run: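 NCI/ADR cells plated at ~15% confluency and allowed 24 h to attach. […] Survival by SRB binding, each value the mean of three wells, with ethanol solvent controls. Pgp Antagonism Score = % survival without vinblastine / % survival with vinblastine.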

MCF7 [3] = test: Resistance factor, ratio of IC50 for drug-resistant […] human NCI/ADR cells expressing Pgp in absence of vinblastin to IC50 for drug-sensitive human MCF7 cells in presence of 50 nM vinblastin; assay type: functional
MCF7 [4] = test: Cytotoxic activity against drug-sensitive Pgp-, MRP1-deficient human MCF7 cells after 48 hrs by sulforhodamine B assay; settings: MCF7, 48 h
[5] = Cytotoxic activity against drug-resistant […]-deficient human NCI/ADR cells expressing Pgp after 48 hrs by sulforhodamine B assay; assay type: functional, cell-based; settings: NCI/ADR-RES; how it was run: as §1
MCF7 [6] = test: Resistance factor, ratio of IC50 for Pgp-deficient human MCF7/VP cells expressing MRP1 in absence of vincristine to IC50 for drug sensitive human MCF7 cells in presence of 1 nM vincristine

| Structure (SMILES) | Activity (Bos taurus) | Activity [1] | pIC50 [2] | Activity (NCI/ADR) | Ratio IC50 (MCF7 [3]) | pIC50 (MCF7 [4]) | pIC50 [5] | Ratio IC50 (MCF7 [6]) |
| --- | --- | --- | --- | --- | --- | --- | --- | --- |
| COc1cccc(OC)c1CCc1cn(Cc2ccccc2)c2nc(N)nc(C)c12 | Active | Not Active | 4.70 | Active | 0.54 | 4.66 | 4.92 | 0.91 |
| CC(=O)O[C@H]1C(=O)[C@@]2(C)[C@H]([C@H](OC(=O)c3ccccc3)[C@]3(O)C[C@H](OC(=O)[C@H](O)[C@@H](NC(=O)c4ccccc4)c4ccccc4)C(C)=C1C3(C)C)[C@]1(OC(C)=O)CO[C@@H]1C[C@@H]2O [PACLITAXEL] | inactive |  | 8.55 |  | 1080 |  | 5.57 | 1.1 |
| CC[C@]1(O)C[C@@H]2CN(CCc3c([nH]c4ccccc34)[C@@](C(=O)OC)(c3cc4c(cc3OC)N(C)[C@H]3[C@@](O)(C(=O)OC)[C@H](OC(C)=O)[C@]5(CC)C=CCN6CC[C@]43[C@@H]65)C2)C1 [VINBLASTINE] | Active |  | 8.52 |  | >134 |  | < 3.43 | 1.1 |
| COc1ccccc1CCc1cn(Cc2ccccc2)c2nc(N)nc(C)c12 |  | Not Active | 5.59 | Active | 1.17 |  | 5.57 | 1.13 |
| COc1ccc(CCc2cn(Cc3ccccc3)c3nc(N)nc(C)c23)c(OC)c1OC | Active | Active | 4.70 | inactive | 0.61 | 4.74 | 4.96 | 1.11 |
| COc1cc(OC)c(OC)cc1CCc1cn(Cc2ccccc2)c2nc(N)nc(C)c12 | inactive | Not Active | 4.82 | inactive | 0.66 | 4.82 | 5.00 | 1 |
| COc1cc(CCc2cn(Cc3ccccc3)c3nc(N)nc(C)c23)cc(OC)c1 | inactive | Active | 4.77 | inactive | 0.48 | 4.60 | 4.92 | 0.68 |

The next lines start with results.

| Activity (Bos taurus) | Structure (SMILES) | Activity [1] | pIC50 [2] | Activity (NCI/ADR) | Ratio IC50 (MCF7 [3]) | pIC50 (MCF7 [4]) | pIC50 [5] | Ratio IC50 (MCF7 [6]) |
| --- | --- | --- | --- | --- | --- | --- | --- | --- |
| inactive | Cc1nc(N)nc2c1c(CCc1ccccc1Cl)cn2Cc1ccccc1 | Not Active | 4.82 | inactive | 0.55 | 4.70 | 4.96 | 0.75 |
| Active | COc1cc(CCc2cn(Cc3ccccc3)c3nc(N)nc(C)c23)cc(OC)c1OC | Not Active | 6.60 | inactive | 0.83 |  | 6.60 | 0.83 |
| inactive | COc1ccc(CCc2cn(Cc3ccccc3)c3nc(N)nc(C)c23)cc1OC | Not Active | 5.15 | inactive | 0.29 | 4.77 | 5.30 | 0.41 |
| Active | CC[C@]1(O)C[C@H]2CN(CCc3c([nH]c4ccccc34)[C@@](C(=O)OC)(c3cc4c(cc3OC)N(C=O)[C@H]3[C@@](O)(C(=O)OC)[C@H](OC(C)=O)[C@]5(CC)C=CCN6CC[C@]43[C@@H]65)C2)C1 [VINCRISTINE] |  | 8.03 |  | 167 |  | 4.00 | 15.5 |
| inactive | COc1ccc(CCc2cn(Cc3ccccc3)c3nc(N)nc(C)c23)c(OC)c1 | Not Active | 4.92 | Active | 0.35 | 4.77 | 5.22 | 0.71 |
| inactive | COc1cc(CCc2cn(Cc3ccccc3)c3nc(N)nc(C)c23)c(OC)c(OC)c1 | Active | 4.20 | Active | 0.66 | 4.30 | 4.48 | 1.26 |
